Results reported in ChEMBL document CHEMBL1124846, “Synthesis, antiproliferative, and antiviral activity of certain 4-substituted and 4,5-disubstituted 7-[(1,3-dihydroxy-2-propoxy)methyl]pyrrolo[2,3-d]pyrimidines” (J Med Chem, 1990).
pIC50: −log10 of the molar value. Where “and” joins values, the source holds several entries; their conditions need not be identical. Identical values can stand only once.

Legend:
Human betaherpesvirus 5 = assay: Inhibition of human cytomegalovirus (HCMV) in plaque reduction assay; assay type: functional, organism-based
How it was run: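 HCMV Towne strain (plaque-purified P0) plaque reduction in HFF monolayers in MEM(E) with 10% FBS. Inoculum held about 50 PFU, with compound dissolved in the overlay medium. IC50 came from linear regression of percent inhibition against log concentration, with ganciclovir or acyclovir positive controls in every set; two to five experiments.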

Neoplastic cell line [1] = assay: Cytotoxic activity against KB cells.; assay type: cell-based; details: Homo sapiens
How it was run: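 KB cells (human oral epidermoid carcinoma) grown in MEM(H) with 5% FBS. Compound effect on incorporation of radiolabelled precursors into DNA, RNA and protein was measured. IC50s came from linear regression of percent inhibition against log concentration, and the three IC50s were averaged.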

L1210 [2] = assay: In vitro inhibition of L1210 cell growth.; assay type: functional, Mus musculus; parameters: concentration or dose not given beside the values
How it was run: (§1)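 Murine L1210 leukemia cells in static suspension culture in Fischer's medium with compound for 4 days. Growth rate is the ratio of control to treated population doubling time; where the rate changed, the final rate was used. IC50 is the concentration giving 50% of control growth rate; single-concentration value at 100 μM.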

L1210 [3] = assay: In vitro inhibition of L1210 cell growth to half of the control rate; assay type: functional, cell-based; details: Mus musculus; how it was run: as §1
[4] = Cytotoxic activity against BSC cells; assay type: cell-based; details: Cercopithecidae
How it was run: (§2)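 Cytotoxicity was scored visually in uninfected HFF or BSC-1 monolayers within the plaque-reduction assays. Drug-induced cytopathology was read at 35- and 60-fold magnification on a 0 to 4+ scale on the day plaques were stained and counted.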

Human alphaherpesvirus 1 [5] = assay: Inhibition of herpes simplex virus (HSV-1) in plaque reduction assay; assay type: functional, organism-based
How it was run: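 HSV-1 S-148 strain plaque reduction in BSC-1 monkey kidney monolayers, with about 100 PFU inoculum and compound dissolved in the overlay medium. IC50 came from linear regression of percent inhibition against log concentration, with a positive control in each set.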

[6] = Cytotoxic activity against HFF cells.; assay type: cell-based; details: Homo sapiens; how it was run: as §2
Human alphaherpesvirus 1 [7] = assay: Inhibition of herpes simplex virus (HSV-1) in yield reduction assay; assay type: functional, organism-based
[8] = Compound was evaluated for cytotoxic activity against BSC cells; assay type: cell-based; details: Cercopithecidae
How it was run: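 Visual cytotoxicity in uninfected areas of plaque-reduction cultures. HFF cells grown in MEM(E) + 10% FBS for HCMV (Towne) assays; BSC-1 cells for HSV-1 (S-148) assays. Drug in overlay medium. Cytopathology scored 0 to 4+ at 35- and 60-fold magnification on the staining day.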

Neoplastic cell line [9] = assay: Compound was evaluated for cytotoxic activity against KB cells; assay type: cell-based; details: Homo sapiens
How it was run: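 KB cells grown in MEM(H) + 5% FBS. Compound effects measured on radiolabelled precursor incorporation into DNA, RNA and protein. IC50s from linear regression of percent inhibition vs log concentration. The three IC50s were averaged, with 2–5 experiments averaged. Runs rejected if the acyclovir/ganciclovir control deviated >1.5 SD from its mean.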

Mus musculus [10] = assay: Compound was evaluated for percent mortality of mice inoculated with murine cytomegalovirus at a concentration of 5.6 mg/kg at 48 h; assay type: ADME, organism-based; parameters: dose 5.6 mg/kg; details: in vivo
How it was run: (§3)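 Three-week-old female Swiss Webster mice infected ip with 2×10^5 PFU MCMV Smith strain; groups of 15 given drug ip twice daily for 5 days, starting 6, 24 or 48 h after inoculation. Toxicity controls received drug without virus. Mortality followed daily for 21 days; final mortality compared with placebo by Fisher Exact Test.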

Mus musculus [11] = assay: Compound was evaluated for percent mortality of mice inoculated with murine cytomegalovirus at a concentration of 5.6 mg/kg at 6 h; assay type: ADME, organism-based; parameters: dose 5.6 mg/kg; details: in vivo; how it was run: as §3
Mus musculus [12] = assay: Compound was evaluated for percent mortality of mice inoculated with murine cytomegalovirus at a concentration of 0.6 mg/kg at 24 h; assay type: organism-based; parameters: dose 0.6 mg/kg; details: in vivo
How it was run: (§4)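 Three-week-old female Swiss Webster mice inoculated ip with 2×10^5 PFU MCMV Smith strain. Groups of 15 dosed ip twice daily for 5 days, starting 6, 24 or 48 h post-inoculation. Held 21 days with daily mortality checks. Final mortality and mean day of death (dying animals) computed. Mortality versus placebo by Fisher Exact Test, MDD by Mann–Whitney U-rank test.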

Mus musculus [13] = assay: Compound was evaluated for percent mortality of mice inoculated with murine cytomegalovirus at a concentration of 0.6 mg/kg at 48 h; assay type: organism-based; parameters: dose 0.6 mg/kg; details: in vivo; how it was run: as §4
Mus musculus [14] = assay: Compound was evaluated for percent mortality of mice inoculated with murine cytomegalovirus at a concentration of 0.6 mg/kg at 6 h; assay type: organism-based; parameters: dose 0.6 mg/kg; details: in vivo; how it was run: as §4
Mus musculus [15] = assay: Compound was evaluated for percent mortality of mice inoculated with murine cytomegalovirus at a concentration of 1.9 mg/kg at 24 h; assay type: organism-based; parameters: dose 1.9 mg/kg; details: in vivo; how it was run: as §4
Mus musculus [16] = assay: Compound was evaluated for percent mortality of mice inoculated with murine cytomegalovirus at a concentration of 1.9 mg/kg at 48 h; assay type: organism-based; parameters: dose 1.9 mg/kg; details: in vivo; how it was run: as §4
Mus musculus [17] = assay: Compound was evaluated for percent mortality of mice inoculated with murine cytomegalovirus at a concentration of 1.9 mg/kg at 6 h; assay type: organism-based; parameters: dose 1.9 mg/kg; details: in vivo; how it was run: as §4
Mus musculus [18] = assay: Compound was evaluated for percent mortality of mice inoculated with murine cytomegalovirus at a concentration of 16.7 mg/kg at 24 h; assay type: organism-based; parameters: dose 16.7 mg/kg; details: in vivo; how it was run: as §4
Mus musculus [19] = assay: Compound was evaluated for percent mortality of mice inoculated with murine cytomegalovirus at a concentration of 16.7 mg/kg at 48 h; assay type: organism-based; parameters: dose 16.7 mg/kg; details: in vivo; how it was run: as §4
Mus musculus [20] = assay: Compound was evaluated for percent mortality of mice inoculated with murine cytomegalovirus at a concentration of 16.7 mg/kg at 6 h; assay type: organism-based; parameters: dose 16.7 mg/kg; details: in vivo; how it was run: as §4
Mus musculus [21] = assay: Compound was evaluated for percent mortality of mice inoculated with murine cytomegalovirus at a concentration of 5.6 mg/kg at 24 h; assay type: ADME, organism-based; parameters: dose 5.6 mg/kg; details: in vivo; how it was run: as §3
Mus musculus [22] = assay: Compound was evaluated for 15 mice treated ip twice daily for 5 days at a dose of 0.6 mg/kg at 24 h followed (MCMV) virus inoculation; assay type: functional; details: route intraperitoneal; how it was run: as §4
Mus musculus [23] = assay: Compound was evaluated for 15 mice treated ip twice daily for 5 days at a dose of 0.6 mg/kg at 48 h followed (MCMV) virus inoculation; assay type: functional; details: route intraperitoneal; how it was run: as §4
Mus musculus [24] = assay: Compound was evaluated for 15 mice treated ip twice daily for 5 days at a dose of 0.6 mg/kg at 6 hr followed (MCMV) virus inoculation; assay type: functional; details: route intraperitoneal; how it was run: as §4
Mus musculus [25] = assay: Compound was evaluated for 15 mice treated ip twice daily for 5 days at a dose of 1.9 mg/kg at 24 hr followed (MCMV) virus inoculation; assay type: functional; details: route intraperitoneal; how it was run: as §4
Mus musculus [26] = assay: Compound was evaluated for 15 mice treated ip twice daily for 5 days at a dose of 1.9 mg/kg at 48 hr followed (MCMV) virus inoculation; assay type: functional; details: route intraperitoneal; how it was run: as §4
Mus musculus [27] = assay: Compound was evaluated for 15 mice treated ip twice daily for 5 days at a dose of 1.9 mg/kg at 6 hr followed (MCMV) virus inoculation; assay type: functional; details: route intraperitoneal; how it was run: as §4
Mus musculus [28] = assay: Compound was evaluated for 15 mice treated ip twice daily for 5 days at a dose of 16.7 mg/kg at 24 hr followed (MCMV) virus inoculation; assay type: functional; details: route intraperitoneal; how it was run: as §4
Mus musculus [29] = assay: Compound was evaluated for 15 mice treated ip twice daily for 5 days at a dose of 16.7 mg/kg at 48 hr followed (MCMV) virus inoculation; assay type: functional; details: route intraperitoneal; how it was run: as §4
Mus musculus [30] = assay: Compound was evaluated for 15 mice treated ip twice daily for 5 days at a dose of 16.7 mg/kg at 6 hr followed (MCMV) virus inoculation; assay type: functional; details: route intraperitoneal; how it was run: as §4
Mus musculus [31] = assay: Compound was evaluated for 15 mice treated ip twice daily for 5 days at a dose of 5.6 mg/kg at 24 hr followed (MCMV) virus inoculation; assay type: functional; details: route intraperitoneal; how it was run: as §4
Mus musculus [32] = assay: Compound was evaluated for 15 mice treated ip twice daily for 5 days at a dose of 5.6 mg/kg at 48 hr followed (MCMV) virus inoculation; assay type: functional; details: route intraperitoneal; how it was run: as §4
Mus musculus [33] = assay: Compound was evaluated for 15 mice treated ip twice daily for 5 days at a dose of 5.6 mg/kg at 6 hr followed (MCMV) virus inoculation; assay type: functional; details: route intraperitoneal; how it was run: as §4
Mus musculus [34] = assay: Compound was evaluated for mean day of death at 0.6 mg/kg at 48 h; assay type: functional; how it was run: as §4
Mus musculus [35] = assay: Compound was evaluated for mean day of death at 0.6 mg/kg at 6 h; assay type: functional; how it was run: as §4
Mus musculus [36] = assay: Compound was evaluated for mean day of death at 1.9 mg/kg at 24 h; assay type: functional; how it was run: as §4
Mus musculus [37] = assay: Compound was evaluated for mean day of death at 1.9 mg/kg at 48 h; assay type: functional; how it was run: as §4
Mus musculus [38] = assay: Compound was evaluated for mean day of death at 1.9 mg/kg at 6 h; assay type: functional; how it was run: as §4
Mus musculus [39] = assay: Compound was evaluated for mean day of death at 16.7 mg/kg at 24 h; assay type: functional; how it was run: as §4
Mus musculus [40] = assay: Compound was evaluated for mean day of death at 16.7 mg/kg at 48 h; assay type: functional; how it was run: as §4
Mus musculus [41] = assay: Compound was evaluated for mean day of death at 16.7 mg/kg at 6 h; assay type: functional; how it was run: as §4
Mus musculus [42] = assay: Compound was evaluated for mean day of death at 5.6 mg/kg at 24 h; assay type: functional; how it was run: as §4
Mus musculus [43] = assay: Compound was evaluated for mean day of death at 5.6 mg/kg at 48 h; assay type: functional; how it was run: as §4
Mus musculus [44] = assay: Compound was evaluated for mean day of death at 5.6 mg/kg at 6 h; assay type: functional; how it was run: as §4
Mus musculus [45] = assay: Compound was evaluated for mean day of death at 0.6 mg/kg at 24 h; assay type: functional; how it was run: as §4

Nc1ncnc2c1c(Br)cn2[C@@H]1O[C@H](CO)[C@@H](O)[C@H]1O
pIC50 (Human betaherpesvirus 5): 5.47
pIC50 (Neoplastic cell line [1]): 5.64
Activity (L1210 [2]): 9%
pIC50 (L1210 [3]): 5.40

CNc1ncnc2c1c(Br)cn2COC(CO)CO
pIC50 [4]: < 4.00
pIC50 (Human alphaherpesvirus 1 [5]): < 4.00
pIC50 (Human betaherpesvirus 5; Human betaherpesvirus 5): < 4.00
pIC50 [6]: < 4.00
Activity (L1210 [2]): 100%

OCC(CO)OCn1cc(Br)c2c(NO)ncnc21
pIC50 (Human alphaherpesvirus 1 [5]): 5.54
IC90 (Human alphaherpesvirus 1 [7]): > 100 µM
pIC50 (Human betaherpesvirus 5): 5.92 and 5.00
pIC50 [6]: < 4.00
pIC50 (Neoplastic cell line [1]): 3.49
Activity (L1210 [2]): 0%
pIC50 (L1210 [3]): 5.43

Nc1nc2c(ncn2COC(CO)CO)c(=O)[nH]1 [GANCICLOVIR]
pIC50 [8]: < 4.00
pIC50 (Human alphaherpesvirus 1 [5]): 5.35
IC90 (Human alphaherpesvirus 1 [7]): 1.2 µM
pIC50 (Human betaherpesvirus 5): 5.06
pIC50 (Neoplastic cell line [9]): < 4.00
Mortality (Mus musculus [10]): 67%
Mortality (Mus musculus [11]): 33%
Mortality (Mus musculus [12]): 80%
Mortality (Mus musculus [13]): 93%
Mortality (Mus musculus [14]): 93%
Mortality (Mus musculus [15]): 80%
Mortality (Mus musculus [16]): 73%
Mortality (Mus musculus [17]): 33%
Mortality (Mus musculus [18]): 47%
Mortality (Mus musculus [19]): 53%
Mortality (Mus musculus [20]): 27%
Mortality (Mus musculus [21]): 47%
Activity (Mus musculus [22]): 12
Activity (Mus musculus [23]): 14
Activity (Mus musculus [24]): 14
Activity (Mus musculus [25]): 12
Activity (Mus musculus [26]): 11
Activity (Mus musculus [27]): 5
Activity (Mus musculus [28]): 7
Activity (Mus musculus [29]): 8
Activity (Mus musculus [30]): 4
Activity (Mus musculus [31]): 7
Activity (Mus musculus [32]): 10
Activity (Mus musculus [33]): 5
MDD (Mus musculus [34]): 5.3
MDD (Mus musculus [35]): 4.6
MDD (Mus musculus [36]): 4.9
MDD (Mus musculus [37]): 4.9
MDD (Mus musculus [38]): 5.4
MDD (Mus musculus [39]): 5.3
MDD (Mus musculus [40]): 5.5
MDD (Mus musculus [41]): 3.8
MDD (Mus musculus [42]): 5.3
MDD (Mus musculus [43]): 5.5
MDD (Mus musculus [44]): 4.2
MDD (Mus musculus [45]): 5.4
